ChEMBL document CHEMBL4177755, “Combating Drug-Resistant Fungi with Novel Imperfectly Amphipathic Palindromic Peptides” (J Med Chem, 2018)
In brackets after ≈: the same amount, converted by molar mass.

Tests used:
Type in all cases: functional
Candida albicans [1] = test: Antifungal activity against Candida albicans cgmcc 2.2086 after 48 hrs by broth microdilution method; conditions: cgmcc 2.2086, 48 h
Outline: (§1)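 Modified CLSI M27-A2 broth microdilution. Yeast at (0.5−1) × 10^3 CFU/mL in MOPS-buffered RPMI 1640 was mixed 1:1 with peptide serially diluted in 0.2% BSA and incubated 48 h at 28 °C. Absorbance was read at 492 nm; MIC is the lowest concentration inhibiting 95% of growth. Triplicate, three biological replicates.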

Candida albicans [2] = test: Antifungal activity against Candida albicans SP3931 after 48 hrs by broth microdilution method; conditions: SP3931, 48 h; outline: as §1
Candida albicans [3] = test: Antifungal activity against Candida albicans SP3903 after 48 hrs by broth microdilution method; conditions: SP3903, 48 h; outline: as §1
Candida albicans [4] = test: Antifungal activity against Candida albicans SP3902 after 48 hrs by broth microdilution method; conditions: SP3902, 48 h; outline: as §1
Candida albicans [5] = test: Antifungal activity against Candida albicans SP3876 after 48 hrs by broth microdilution method; conditions: SP3876, 48 h; outline: as §1
Candida albicans [6] = test: Antifungal activity against Candida albicans isolated from alveolar fluid after 48 hrs by broth microdilution method; outline: as §1
Candida albicans [7] = test: Antifungal activity against fluconazole-resistant Candida albicans 56452 after 48 hrs by broth microdilution method; conditions: Candida albicans, 56452, 48 h; outline: as §1
Candida albicans [8] = test: Antifungal activity against fluconazole-resistant Candida albicans 56214 after 48 hrs by broth microdilution method; conditions: Candida albicans, 56214, 48 h; outline: as §1
Candida albicans [9] = test: Antifungal activity against Candida albicans 14936 after 48 hrs by broth microdilution method; conditions: Candida albicans, 14936, 48 h; outline: as §1
Candida albicans [10] = test: Antifungal activity against fluconazole-resistant Candida albicans 17546 after 48 hrs by broth microdilution method; conditions: Candida albicans, 17546, 48 h; outline: as §1
Candida tropicalis [11] = test: Antifungal activity against Candida tropicalis cgmcc 2.1975 after 48 hrs by broth microdilution method; conditions: cgmcc 2.1975, 48 h
Outline: (§2)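 Modified CLSI M27-A2 broth microdilution. Yeast were suspended in MOPS-buffered RPMI 1640 at a final (0.5−1) × 10^3 CFU/mL and mixed 1:1 with peptide serially diluted in 0.2% BSA. Plates were incubated 48 h at 28 °C and read at A492. MIC is the lowest concentration giving 95% inhibition. Run in triplicate with three biological replicates.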

Pichia kudriavzevii [12] = test: Antifungal activity against Candida krusei cgmcc 2.1857 after 48 hrs by broth microdilution method; conditions: cgmcc 2.1857, 48 h; outline: as §2
Candida parapsilosis [13] = test: Antifungal activity against Candida parapsilosis cgmcc 2.3989 after 48 hrs by broth microdilution method; conditions: Lodderomyces parapsilosis, cgmcc 2.3989, 48 h; outline: as §2
Candida albicans [14] = test: Fungicidal activity against Candida albicans cgmcc 2.2086 after 96 hrs; conditions: cgmcc 2.2086, 96 h, read-out: MFC99.9
Outline: (§3)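 After the 48 h, 28 °C broth microdilution in MOPS-buffered RPMI 1640 (inoculum (0.5−1) × 10^3 CFU/mL), 50 μL from each well was plated on YM agar for a further 48 h at 28 °C. MFC is the lowest concentration killing at least 99.9% of cells. Triplicate, three biological replicates.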

Candida albicans [15] = test: Fungicidal activity against Candida albicans SP3931 after 96 hrs; conditions: SP3931, 96 h, read-out: MFC99.9; outline: as §3
Candida albicans [16] = test: Fungicidal activity against Candida albicans SP3903 after 96 hrs; conditions: SP3903, 96 h, read-out: MFC99.9; outline: as §3
Candida albicans [17] = test: Fungicidal activity against Candida albicans SP3902 after 96 hrs; conditions: SP3902, 96 h, read-out: MFC99.9; outline: as §3
Candida albicans [18] = test: Fungicidal activity against Candida albicans SP3876 after 96 hrs; conditions: SP3876, 96 h, read-out: MFC99.9; outline: as §3
Candida albicans [19] = test: Fungicidal activity against Candida albicans isolated from alveolar fluid after 96 hrs; conditions: read-out: MFC99.9; outline: as §3
Candida albicans [20] = test: Fungicidal activity against fluconazole-resistant Candida albicans 56452 after 96 hrs; conditions: Candida albicans, 56452, 96 h; read-out: MFC99.9; outline: as §3
Candida albicans [21] = test: Fungicidal activity against fluconazole-resistant Candida albicans 56214 after 96 hrs; conditions: Candida albicans, 56214, 96 h; read-out: MFC99.9; outline: as §3
Candida albicans [22] = test: Fungicidal activity against Candida albicans 14936 after 96 hrs; conditions: Candida albicans, 14936, 96 h; read-out: MFC99.9; outline: as §3
Candida albicans [23] = test: Fungicidal activity against fluconazole-resistant Candida albicans 17546 after 96 hrs; conditions: Candida albicans, 17546, 96 h; read-out: MFC99.9; outline: as §3
Candida tropicalis [24] = test: Fungicidal activity against Candida tropicalis cgmcc 2.1975 after 96 hrs; conditions: cgmcc 2.1975, 96 h, read-out: MFC99.9
Outline: (§4)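 Wells from the 48 h, 28 °C RPMI 1640/MOPS microdilution plates were plated on YM agar and incubated a further 48 h at 28 °C. MFC is the lowest concentration killing at least 99.9% of cells. Run in triplicate with three biological replicates.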

Pichia kudriavzevii [25] = test: Fungicidal activity against Candida krusei cgmcc 2.1857 after 96 hrs; conditions: cgmcc 2.1857, 96 h, read-out: MFC99.9; outline: as §4
Candida parapsilosis [26] = test: Fungicidal activity against Candida parapsilosis cgmcc 2.3989 after 96 hrs; conditions: Lodderomyces parapsilosis, cgmcc 2.3989, 96 h; read-out: MFC99.9; outline: as §4
Candida albicans [27] = test: Antifungal activity against Candida albicans cgmcc 2.2086 in presence of NaCl by broth dilution method
Candida albicans [28] = test: Antifungal activity against Candida albicans cgmcc 2.2086 in presence of KCl by broth dilution method
Candida albicans [29] = test: Antifungal activity against Candida albicans cgmcc 2.2086 in presence of NH4Cl by broth dilution method
Candida albicans [30] = test: Antifungal activity against Candida albicans cgmcc 2.2086 in presence of MgCl2 by broth dilution method
Candida albicans [31] = test: Antifungal activity against Candida albicans cgmcc 2.2086 in presence of CaCl2 by broth dilution method
Candida albicans [32] = test: Antifungal activity against Candida albicans cgmcc 2.2086 in presence of ZnCl2 by broth dilution method
Candida albicans [33] = test: Antifungal activity against Candida albicans cgmcc 2.2086 in presence of FeCl3 by broth dilution method
Candida albicans [34] = test: Antifungal activity against Candida albicans cgmcc 2.2086 in presence of 12.5% human heat-inactivated serum by broth dilution method
Candida albicans [35] = test: Antifungal activity against Candida albicans cgmcc 2.2086 in presence of 25% human heat-inactivated serum by broth dilution method
Candida albicans [36] = test: Antifungal activity against Candida albicans cgmcc 2.2086 in presence of 50% human heat-inactivated serum by broth dilution method
Candida albicans [37] = test: Antifungal activity against Candida albicans 58288 after 48 hrs by broth microdilution method; conditions: Candida albicans, 58288, 48 h; outline: as §1
Candida albicans [38] = test: Fungicidal activity against Candida albicans 58288 after 96 hrs; conditions: Candida albicans, 58288, 96 h; read-out: MFC99.9; outline: as §3

Structure (SMILES): C[C@@H]1[C@H](O)[C@@H](C)/C=C/C=C/C=C/C=C/C=C/C=C/C=C/[C@H](O[C@@H]2O[C@H](C)[C@@H](O)[C@H](N)[C@@H]2O)C[C@@H]2O[C@](O)(C[C@@H](O)C[C@@H](O)[C@H](O)CC[C@@H](O)C[C@@H](O)CC(=O)O[C@H]1C)C[C@H](O)[C@H]2C(=O)O [AMPHOTERICIN B]
- MIC95 (Candida albicans [1]): 1 µM (≈ 0.924 µg/mL)
- MIC95 (Candida albicans [2]): 0.25 µM (≈ 0.231 µg/mL)
- MIC95 (Candida albicans [3]): 0.125 µM (≈ 0.116 µg/mL)
- MIC95 (Candida albicans [4]): 0.25 µM (≈ 0.231 µg/mL)
- MIC95 (Candida albicans [5]): 0.25 µM (≈ 0.231 µg/mL)
- MIC95 (Candida albicans [6]): 1 µM (≈ 0.924 µg/mL)
- MIC95 (Candida albicans [7]): 1 µM (≈ 0.924 µg/mL)
- MIC95 (Candida albicans [8]): 1 µM (≈ 0.924 µg/mL)
- MIC95 (Candida albicans [9]): 0.25 µM (≈ 0.231 µg/mL)
- MIC95 (Candida albicans [10]): 0.25 µM (≈ 0.231 µg/mL)
- MIC95 (Candida tropicalis [11]): 1 µM (≈ 0.924 µg/mL)
- MIC95 (Pichia kudriavzevii [12]): 1 µM (≈ 0.924 µg/mL)
- MIC95 (Candida parapsilosis [13]): 2 µM (≈ 1.85 µg/mL)
- MFC (Candida albicans [14]): 1 µM (≈ 0.924 µg/mL)
- MFC (Candida albicans [15]): 1 µM (≈ 0.924 µg/mL)
- MFC (Candida albicans [16]): 1 µM (≈ 0.924 µg/mL)
- MFC (Candida albicans [17]): 1 µM (≈ 0.924 µg/mL)
- MFC (Candida albicans [18]): 0.5 µM (≈ 0.462 µg/mL)
- MFC (Candida albicans [19]): 2 µM (≈ 1.85 µg/mL)
- MFC (Candida albicans [20]): 2 µM (≈ 1.85 µg/mL)
- MFC (Candida albicans [21]): 2 µM (≈ 1.85 µg/mL)
- MFC (Candida albicans [22]): 0.5 µM (≈ 0.462 µg/mL)
- MFC (Candida albicans [23]): 1 µM (≈ 0.924 µg/mL)
- MFC (Candida tropicalis [24]): 2 µM (≈ 1.85 µg/mL)
- MFC (Pichia kudriavzevii [25]): 1 µM (≈ 0.924 µg/mL)
- MFC (Candida parapsilosis [26]): 2 µM (≈ 1.85 µg/mL)
- MIC (Candida albicans [27]): 1 µM
- MIC (Candida albicans [28]): 1 µM
- MIC (Candida albicans [29]): 1 µM
- MIC (Candida albicans [30]): 1 µM
- MIC (Candida albicans [31]): 2 µM
- MIC (Candida albicans [32]): 1 µM
- MIC (Candida albicans [33]): 1 µM
- MIC (Candida albicans [34]): 1 µM
- MIC (Candida albicans [35]): 1 µM
- MIC (Candida albicans [36]): 1 µM
- MIC95 (Candida albicans [37]): 0.5 µM (≈ 0.462 µg/mL)
- MFC (Candida albicans [38]): 2 µM (≈ 1.85 µg/mL)

Structure (SMILES): CC(=O)N1CCN(c2ccc(OCC3COC(Cn4ccnc4)(c4ccc(Cl)cc4Cl)O3)cc2)CC1 (stereo unspecified) [KETOCONAZOLE]
- MIC95 (Candida albicans [1]): 0.25 µM (≈ 0.133 µg/mL)
- MIC95 (Candida albicans [2]): > 64 µM
- MIC95 (Candida albicans [3]): > 64 µM
- MIC95 (Candida albicans [4]): > 64 µM
- MIC95 (Candida albicans [5]): > 64 µM
- MIC95 (Candida albicans [6]): 0.5 µM (≈ 0.266 µg/mL)
- MIC95 (Candida albicans [7]): 64 µM (≈ 34 µg/mL)
- MIC95 (Candida albicans [8]): 64 µM (≈ 34 µg/mL)
- MIC95 (Candida albicans [9]): > 64 µM
- MIC95 (Candida albicans [10]): 32 µM (≈ 17 µg/mL)
- MIC95 (Candida tropicalis [11]): 0.25 µM (≈ 0.133 µg/mL)
- MIC95 (Pichia kudriavzevii [12]): 1 µM (≈ 0.531 µg/mL)
- MIC95 (Candida parapsilosis [13]): 0.25 µM (≈ 0.133 µg/mL)
- MFC (Candida albicans [14]): 1 µM (≈ 0.531 µg/mL)
- MFC (Candida albicans [15]): > 64 µM
- MFC (Candida albicans [16]): > 64 µM
- MFC (Candida albicans [17]): > 64 µM
- MFC (Candida albicans [18]): > 64 µM
- MFC (Candida albicans [19]): 2 µM (≈ 1.06 µg/mL)
- MFC (Candida albicans [20]): > 64 µM
- MFC (Candida albicans [21]): > 64 µM
- MFC (Candida albicans [22]): > 64 µM
- MFC (Candida albicans [23]): 64 µM (≈ 34 µg/mL)
- MFC (Candida tropicalis [24]): 1 µM (≈ 0.531 µg/mL)
- MFC (Pichia kudriavzevii [25]): 1 µM (≈ 0.531 µg/mL)
- MFC (Candida parapsilosis [26]): 1 µM (≈ 0.531 µg/mL)
- MIC (Candida albicans [27]): 0.25 µM
- MIC (Candida albicans [28]): 0.25 µM
- MIC (Candida albicans [29]): 0.25 µM
- MIC (Candida albicans [30]): 0.25 µM
- MIC (Candida albicans [31]): 0.5 µM
- MIC (Candida albicans [32]): 0.25 µM
- MIC (Candida albicans [33]): 0.25 µM
- MIC (Candida albicans [34]): 0.25 µM
- MIC (Candida albicans [35]): 0.25 µM
- MIC (Candida albicans [36]): 0.5 µM
- MIC95 (Candida albicans [37]): 1 µM (≈ 0.531 µg/mL)
- MFC (Candida albicans [38]): > 64 µM
